The source made the active and inactive calls. No cut-off for these calls is given here.
Tests used:
[1] = Unbound plasma concentration in C57BL/6J/129SvEV mouse model of Gaucher's disease at 30 mg/kg, ip administered once daily for 14 days measured 1 hr post last dose; format: ADME, organism-based; conditions: in vivo
Summary of the method: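 4L;C* mice dosed i.p. once daily for 14 days, killed 1 h after last dose (day 14); plasma and brain drug levels measured; unbound concentrations from plasma and brain unbound fractions (mean of two technical replicates); N = 4–8, mixed sexes.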

[2] = Unbound plasma concentration in twitcher mouse model of Krabbe's disease at 90 mg/kg, ip administered once daily for 20 days measured 1 hr post-last dose; format: ADME, organism-based; conditions: in vivo
Summary of the method: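 Twitcher mice dosed i.p. once daily for 20 days, sacrificed 1 h after last dose (day 20); drug measured in plasma and brain; unbound levels from unbound fractions (mean of two technical replicates); N = 3 males + 3 females per group.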

[3] = Ratio of unbound drug level in brain of twitcher mouse model of Krabbe's disease at 90 mg/kg,ip administered once daily for 20 days measured 1 hr post-last dose to EC50 for inhibition of acid ceramidase in Krabbe's disease patient-derived primary fibroblasts; format: organism-based; conditions: in vivo
Summary of the method: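 Twitcher mice (3 males + 3 females per group) got 30 or 90 mg kg–1 i.p. once daily for 20 days from postnatal day 10 and were sacrificed 1 h after the day-20 dose. Plasma and brain levels were measured, and unbound brain level came from brain fraction unbound (two technical replicates). The EC50 was from Krabbe patient primary fibroblasts exposed 2 h to a concentration series (two independent experiments, duplicates).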

[4] = molecular target: T1, Acid ceramidase (Homo sapiens) (UniProt Q13510); assay: Inhibition of acid ceramidase in human SH-SY5Y cells assessed as decrease in sphingosine level at 10 uM measured up to 6 hrs by LC/MS analysis; format: cell-based
T1 sequence (whole entry): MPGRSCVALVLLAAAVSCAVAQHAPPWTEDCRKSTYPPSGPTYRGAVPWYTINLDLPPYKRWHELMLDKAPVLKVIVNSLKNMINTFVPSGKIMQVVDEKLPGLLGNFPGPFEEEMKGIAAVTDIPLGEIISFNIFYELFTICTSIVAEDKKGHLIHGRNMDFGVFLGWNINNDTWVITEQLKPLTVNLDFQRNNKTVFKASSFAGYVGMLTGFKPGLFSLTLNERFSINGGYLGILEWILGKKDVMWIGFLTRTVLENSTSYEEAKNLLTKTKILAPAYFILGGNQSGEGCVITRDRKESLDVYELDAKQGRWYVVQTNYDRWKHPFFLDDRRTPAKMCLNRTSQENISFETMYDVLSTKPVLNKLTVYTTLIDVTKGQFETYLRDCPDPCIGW
Summary of the method: (§1)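 Human neuroblastoma SH-SY5Y cells incubated with compound at 10 μM for 30 min, 1 h, 3 h and 6 h; AC activity by LC/MS-based activity assay; Cer (d18:0/16:0), Cer (d18:1/16:0), sphingosine, SM (d18:1/16:0) and HexCer (d18:1/16:0) quantified by LC/MS.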

[5] = molecular target: T1, Acid ceramidase (Homo sapiens); assay: Inhibition of acid ceramidase in human SH-SY5Y cells assessed as change in intracellular accumulation of HexCer (d18:1/16:0) at 10 uM measured up to 6 hrs by LC/MS analysis; format: cell-based; summary of the method: as §1

**Q.** For `CC(C)CNC(=O)n1c(=O)oc2cc(C3CCN(C)CC3)ccc21`, which “Cp(f)” value [1] is on record?
**A.** 420 nM

**Q.** What about the “Cp(f)” value [2] of the same molecule?
**A.** 520 nM

**Q.** What about the Ratio [3] of the same molecule?
**A.** 5.2

**Q.** What about the inhibition [4] of the same molecule?
**A.** Active

**Q.** And the inhibition [5]?
**A.** inactive

Reference: ChEMBL document CHEMBL4342473, “Lead Optimization of Benzoxazolone Carboxamides as Orally Bioavailable and CNS Penetrant Acid Ceramidase Inhibitors” (J Med Chem, 2020)
